From PubChem
NCF1 inh: blocks human p47phox regulatory protein of NADPH oxidases; p47phox/p22phox peptide binding, fluorescence polarization, 2 h; inhibition, % at 24.7 µM; 220,000 compounds, 0.53% hits; AID 1274
Target sequence (P14598 whole entry, looked up): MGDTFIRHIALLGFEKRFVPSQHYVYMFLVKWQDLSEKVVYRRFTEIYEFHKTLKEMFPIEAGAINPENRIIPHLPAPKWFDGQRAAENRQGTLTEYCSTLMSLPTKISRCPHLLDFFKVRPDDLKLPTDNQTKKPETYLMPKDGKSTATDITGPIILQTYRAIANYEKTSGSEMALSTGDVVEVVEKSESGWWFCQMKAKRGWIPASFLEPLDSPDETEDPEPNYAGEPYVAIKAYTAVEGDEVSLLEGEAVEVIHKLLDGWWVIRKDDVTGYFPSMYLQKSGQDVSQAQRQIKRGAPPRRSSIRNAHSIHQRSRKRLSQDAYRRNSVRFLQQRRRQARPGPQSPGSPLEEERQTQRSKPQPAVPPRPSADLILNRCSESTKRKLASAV
eIF4E-4G inh: eIF4E/eIF4G interaction inhibition in translation initiation. P63073+Q04637. TR-FRET eIF4E-eIF4GI(517-606) binding, 2 h. inhibition, % at 21.7 µM. 220,000 compounds, 0.37% hits. AID 782
Wee1 degr inh: blocks degradation of human Wee1 kinase; HeLa Luc-Wee1K328M stability, luciferase luminescence; 100% = proteasome inhibitor MG132 effect; reporter increase, % at 5 µM; 220,000 compounds, 1.2% hits; P30291;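 active = activation above the mean of all tested compounds plus 3 SD, set per screening run, cut at about 8.8% in these data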;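 also: cells exposed to compound for 20 h before luminescence read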
RBBP9 inh: inhibitors of human serine hydrolase RBBP9; O75884; 220,000 compounds, 0.2% hits; inhibition, % at 7.94 µM; recombinant RBBP9, FP-Rh probe fluorescence polarization;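 active = inhibition above the campaign mean of all tested compounds plus 3 SD, cut at about 14% in these data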
Target sequence (O75884 whole entry, looked up): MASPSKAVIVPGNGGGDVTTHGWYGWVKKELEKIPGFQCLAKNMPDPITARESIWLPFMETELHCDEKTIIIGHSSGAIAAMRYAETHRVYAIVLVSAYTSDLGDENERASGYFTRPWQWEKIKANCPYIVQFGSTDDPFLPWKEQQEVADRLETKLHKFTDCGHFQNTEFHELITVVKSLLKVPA
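Material: RBBP9 protein. Amount: RBBP9 at 2.5 µM in dispensed solution, before mixing. Schedule: 30 min then 45 min, 25 °C. Medium: Tris buffer pH 8.0, NaCl, Pluronic. Measured by: fluorescence polarization. Measure: percent inhibition from mP, scaled between DMSO and no-protein wells. Replication: one well per compound.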
14-3-3 Bad PPI: disrupts binding of bovine 14-3-3 zeta to phospho-Bad peptide. P63103. TR-FRET 14-3-3zeta/Dy647-pBad peptide displacement, 1 h. inhibition, % at 21.7 µM. 220,000 compounds, 0.71% hits. AID 781;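 active = inhibition above about 70%, limit read from the data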
Hits are given with their value; - = inactive; . = no result shown; [ ] = dose if it differs, or a comment. Only some compounds are listed: those with a hit (about 2.8% of all), similar ones and a draw of the others.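 The calls were made as follows, unless noted: active = inhibition above about 30% (limit read from the data); inactive = the rest.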

SMILES	NCF1 inh	eIF4E-4G inh	Wee1 degr inh	RBBP9 inh	14-3-3 Bad PPI
Cc1cc2nc3c(=O)[nH]c(=O)[nH]c3nc2c([N+](=O)[O-])c1N	-	50	-	-	73
O=C(c1ccc(OC2CCN(Cc3ccccn3)CC2)cc1)N1CCCCO1	-	-	-	-	-
CC(C)C1NC(=S)N(C2CCCCC2)C1=O (stereo unspecified)	-	-	-	-	-
COc1cccc(/C=N/NC(=O)NC2CCCCC2)c1O	-	-	10	-	-
CN1C(=O)N(C)C2(c3ccccc3)N(C)C(=O)NC12c1ccccc1 (stereo unspecified)	49	-	-	-	-
O=C1c2ccccc2C(=O)c2c(NCCCN(CCO)CCO)cccc21	37	-	-	-	-
C=CCc1cccc(/C=N/NC(=O)CCCNc2ccc(C)cc2)c1O	94	-	-	-	-
O=c1[nH][nH]c(=S)n1C1CCCCC1	-	44	-	-	-
Cn1ccnc1C(=O)c1cccc([N+](=O)[O-])c1	-	-	-	-	91
CN(Cc1nccn1C)C(=O)CC1C(=O)NCCN1Cc1ccccc1C(F)(F)F (stereo unspecified)	-	-	-	-	-
COc1ccc(C(OC(=O)c2ccco2)C(=O)NC2CCCCC2)cc1 (stereo unspecified)	-	-	-	-	-
COC(=O)CSc1nc2sc3c(c2c(=O)[nH]1)CCC3	76.5	-	-	-	-
Cc1cc(C)nc(SCCC(=O)Nc2ccccc2)n1	88	-	-	-	-
CCN(C(=O)c1cc2c(C)nc3ccccc3c2o1)c1cc(Cl)ccc1OC	-	-	-	-	-
Cc1c(NC(=O)c2cccs2)c(=O)n(-c2ccccc2)n1C	-	-	-	-	-
C=C1CC2C=C(NC(C)=O)CC(C1)C2 (stereo unspecified)	-	-	9.6	-	-
Cc1cc(NC(=O)c2noc3c2CCc2ccccc2-3)n(-c2ccccc2)n1	-	76[fluorescence artefact?]	-	-	-
O=C(Nc1ccccc1Cl)C1CCCN(S(=O)(=O)c2ccc(F)cc2)C1 (stereo unspecified)	-	-	-	-	77
O=C(Nc1ccccc1)C1=C[C@@H](c2coc3ccccc3c2=O)C[C@@H](OCCCCO)O1	-	-	-	-	-
N#CC1=C(N)SC(N)=C(C#N)C1c1ccc([N+](=O)[O-])cc1	-	-	10	-	-
COc1cccc(C(=O)CSc2nnc(CNS(=O)(=O)c3ccc(C)cc3)n2C)c1	-	-	9.7	-	-
NC(=S)NC1CC2CC1C1C=CCC21 (stereo unspecified)	-	-	9.5	-	-
Cc1cccc(SCc2noc(C(=O)NCC3CCCO3)c2C(=O)O)c1 (stereo unspecified)	-	-	-	-	-
O=C(Cn1nnc(-c2ccccc2Cl)n1)N/N=C/c1ccc2c(c1)OCO2	-	-	12	-	-
COc1cc(CN2CCC(C(=O)N3CCC(C)CC3)CC2)cc(Br)c1O	-	-	-	-	79.3
SMILES	NCF1 inh	eIF4E-4G inh	Wee1 degr inh	RBBP9 inh	14-3-3 Bad PPI
O=C1CSC(c2ccccc2)N1CC12CC3CC(CC(O)(C3)C1)C2 (stereo unspecified)	-	-	13	-	-
CCOC(=O)/C(N=Nc1ccc2c(c1)OCO2)=C(\C)O	-	-	-	-	-
O=C(/C=C/c1ccc2c(c1)OCO2)c1ccc[nH]1	81	-	-	-	-
CCOC(=O)C1CCCN(C(=S)Nc2cccc(Cl)c2C)C1 (stereo unspecified)	-	-	-	-	-
Clc1ccccc1-c1nc(-c2ccncc2)no1	-	-	-	-	73
O=C(c1ccc(-n2cccc2)cc1)N1CCN(Cc2ccccc2)CC1	-	-	-	-	91
O=C(CNC(=O)c1ccc(Br)cc1)OCc1cc([N+](=O)[O-])cc2c1OCOC2	-	-	-	-	-
CCOc1ccc(OCc2ccc(C(=O)N/N=C(\C)c3ccccn3)cc2)cc1	-	-	9.6	-	-
Cc1ccc2c(c1)cc(CN(Cc1cccnc1)C(=O)NCc1ccccc1)c1nnnn12	-	-	-	-	-
CCCCCc1c(C)nc(Nc2ccc(F)cc2)[nH]c1=O	-	-	-	-	-
COc1ccc(O)c(C(=O)CC(=O)c2ccccc2C)c1	-	-	8.9	-	-
CC1CCN(c2ncnc3c2cnn3-c2ccccc2)CC1	-	-	11	-	-
CCOC(=O)Cn1c(=O)sc2ccccc21	-	-	-	-	-
CCn1ncc(-c2ccnc3cc(C(=O)O)nn23)c1C	-	-	-	-	70
CN(C1CCS(=O)(=O)C1)S(=O)(=O)c1ccccc1[N+](=O)[O-] (stereo unspecified)	-	-	-	-	-
CC1(C)CN(c2ccccc2)N(Cc2ccc(F)cc2)C1=O	-	-	-	-	-
COc1ccc(-c2c(C)nn(Cc3ccccc3)c2N)cc1	-	-	-	-	86
CCOP(=O)(Nc1ccc2oc(=O)c3ccccc3c2c1)OCC	-	-	-	-	-
COC(=O)c1c(C)cc(OC(C)=O)c(C)c1OC(C)=O	-	33	-	-	-
COc1cc(Cl)c(C)cc1NC(=O)CN(C)Cc1cccc(OC)c1OC	-	-	-	-	-
CCOC(=O)c1ccccc1NC(=O)CN(c1ccccc1OCC)S(C)(=O)=O	-	-	-	-	-
COc1ccc(-c2csc(NC(=O)C3CCCCN3S(=O)(=O)c3ccccc3)n2)cc1 (stereo unspecified)	-	-	10.0	-	-
Cc1cccc(NC(=O)C(=O)NCC2CCCO2)c1 (stereo unspecified)	-	-	8.8	-	-
COc1cc(/C=C\C(=O)NCc2ccc3c(c2)cc(C)n3C)cc(OC)c1OC	-	-	15	-	-
COc1cccc(C(=O)N2CCN(C3CCC(c4ccccc4)CC3)CC2)c1 (stereo unspecified)	-	-	-	-	75
SMILES	NCF1 inh	eIF4E-4G inh	Wee1 degr inh	RBBP9 inh	14-3-3 Bad PPI
O=C(O)CC/C(=N\Nc1ccc([N+](=O)[O-])cc1S(=O)(=O)N1CCOCC1)c1cccs1	-	-	-	-	-
COc1cc(OC)cc(C(=O)N2CCN(C3CCN(Cc4ccccc4)CC3)CC2)c1	-	-	-	-	73
Cn1c(=O)c2c(ncn2CC(=O)NC(C)(C)C)n(C)c1=O	-	-	-	-	-
CC(C)OCCCN1CN(S(=O)(=O)c2cccc(Cl)c2)c2nc3ccccc3nc21	-	-	-	-	-
Cc1ccc2nc3sc(C(=O)Nc4c(C)[nH]c(=O)[nH]c4=O)c(N)c3cc2c1	-	-	-	-	-
N#Cc1ccc(C(c2nnnn2Cc2ccccc2)N2CCCC2)cc1 (stereo unspecified)	-	-	-	-	70.0
